Test results from ChEMBL document CHEMBL2040740, “Synthesis and antitumor activity of formononetin nitrogen mustard derivatives” (Eur J Med Chem, 2012).
Calls of active or inactive are those of the source. No cut-off for these calls is given here.

How the values were obtained:
SH-SY5Y = experiment: Cytotoxicity against human SH-SY5Y cells after 72 hrs by MTT assay; assay type: functional, cell-based
How it was run: (§1)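 Cells grown at 37 °C in 5% CO₂/95% air, in RPMI-1640 or DMEM with 10% neonatal bovine serum or 10% FBS. Exposed to a concentration series for 72 h, then MTT added for a further 4 h at 37 °C. Formazan dissolved in DMSO and absorbance read at 570 and 630 nm. Triplicate wells in three independent experiments; IC50 calculated by dose-effect analysis.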

DU-145 = experiment: Cytotoxicity against human DU145 cells after 72 hrs by MTT assay; assay type: functional, cell-based; conditions: DU-145, 72 h; how it was run: as §1
SGC-7901 = experiment: Cytotoxicity against human SGC7901 cells after 72 hrs by MTT assay; assay type: functional, cell-based; conditions: SGC-7901, 72 h; how it was run: as §1
HCT-116 [1] = experiment: Cytotoxicity against human HCT116 cells after 72 hrs by MTT assay; assay type: functional, cell-based; conditions: HCT-116, 72 h; how it was run: as §1
HeLa [2] = experiment: Cytotoxicity against human HeLa cells after 72 hrs by MTT assay; assay type: functional, cell-based; how it was run: as §1
HCT-116 [3] = experiment: Cell cycle arrest in human HCT116 cells assessed as accumulation in G2/M phase after 48 hrs by flow cytometry; assay type: functional, cell-based
How it was run: (§2)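 Cells exposed to test agent for 48 h, then harvested, washed twice in PBS and fixed in 75% ice-cold ethanol at least overnight. DNA content of 10,000 events analysed by flow cytometry, giving percentage of cells in each cycle phase versus vehicle control.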

HCT-116 [4] = experiment: Cell cycle arrest in human HCT116 cells assessed as accumulation in G2/M phase at 8 uM after 48 hrs by flow cytometry relative to control; assay type: functional; how it was run: as §2
HCT-116 [5] = experiment: Induction of apoptosis in human HCT116 cells assessed as early to mid apoptotic cells at 2 uM after 48 hrs by annexinV-FITC/PI staining-based flow cytometry (reference value: 1.62%); assay type: functional
How it was run: (§3)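 After 48 h treatment, cells washed twice in cold PBS and resuspended in binding buffer at 1 × 10⁵ cells/mL. Stained with Annexin V-FITC and propidium iodide in the dark for 15 min at room temperature, then analysed by flow cytometry. Lower-right quadrant scored as early-mid apoptotic, upper-right as late apoptotic/necrotic. Experiments performed three times.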

HCT-116 [6] = experiment: Induction of apoptosis in human HCT116 cells assessed as late apoptotic to necrotic cells at 8 uM after 48 hrs by annexinV-FITC/PI staining-based flow cytometry (reference value: 0.43%); assay type: functional; how it was run: as §3
HCT-116 [7] = experiment: Cell cycle arrest in human HCT116 cells assessed as decrease in S phase cells at 2 to 8 uM after 48 hrs by flow cytometry; assay type: functional, cell-based; how it was run: as §2
HCT-116 [8] = experiment: Induction of apoptosis in human HCT116 cells assessed as late apoptotic to necrotic cells at 2 uM after 48 hrs by annexinV-FITC/PI staining-based flow cytometry (reference value: 0.43%); assay type: functional; how it was run: as §3
HCT-116 [9] = experiment: Induction of apoptosis in human HCT116 cells assessed as early to mid apoptotic cells at 8 uM after 48 hrs by annexinV-FITC/PI staining-based flow cytometry (reference value: 1.62%); assay type: functional; how it was run: as §3
HeLa [10] = experiment: Induction of apoptosis in human HeLa cells assessed as late apoptotic to necrotic at 5 uM after 48 hrs by annexinV-FITC/PI staining-based flow cytometry (reference value: 1.98%); assay type: functional; how it was run: as §3
HeLa [11] = experiment: Cell cycle arrest in human HeLa cells assessed as accumulation in G2/M phase after 48 hrs by flow cytometry; assay type: functional, cell-based; how it was run: as §2
HeLa [12] = experiment: Induction of apoptosis in human HeLa cells assessed as early to mid apoptotic cells at 10 uM after 48 hrs by annexinV-FITC/PI staining-based flow cytometry (reference value: 2.93%); assay type: functional; how it was run: as §3
HeLa [13] = experiment: Induction of apoptosis in human HeLa cells assessed as early to mid apoptotic cells at 5 uM after 48 hrs by annexinV-FITC/PI staining-based flow cytometry (reference value: 2.93%); assay type: functional; how it was run: as §3
HeLa [14] = experiment: Cell cycle arrest in human HeLa cells assessed as decrease in S phase cells at 3.75 to 15 uM after 48 hrs by flow cytometry; assay type: functional, cell-based; how it was run: as §2
HeLa [15] = experiment: Cell cycle arrest in human HeLa cells assessed as accumulation in G2/M phase at 15 uM after 48 hrs by flow cytometry relative to control; assay type: functional; how it was run: as §2

Structure (SMILES) | IC50 (SH-SY5Y) [µM] | IC50 (DU-145) [µM] | IC50 (SGC-7901) [µM] | IC50 (HCT-116 [1]) [µM] | IC50 (HeLa [2]) [µM] | other results
CCOc1ccc2c(=O)c(-c3ccc(OC)c(N(CCCl)CCCl)c3)coc2c1 | 11.9 | 23.9 | 13 | 8.47 | 10.7 | –
COc1ccc(-c2coc3cc(OC4CCCCCC4)ccc3c2=O)cc1N(CCCl)CCCl | 2.08 | 10.1 | 14.3 | 5.72 | 8.85 | –
C=CCOc1ccc2c(=O)c(-c3ccc(OC)c(N(CCCl)CCCl)c3)coc2c1 | 4.51 | 15.4 | 10.2 | 7.54 | 9.22 | –
COc1ccc(-c2coc3cc(OCc4ccccc4)ccc3c2=O)cc1N(CCCl)CCCl | 11.4 | 26.5 | 18.8 | 4.97 | 16.4 | –
CCC(C)Oc1ccc2c(=O)c(-c3ccc(OC)c(N(CCCl)CCCl)c3)coc2c1 (stereo not drawn) | 3.58 | 28.8 | 47.5 | 20.2 | 18.9 | –
COc1ccc(-c2coc3cc(OC(C)C)ccc3c2=O)cc1N(CCCl)CCCl | 2.17 | 19.5 | 9.21 | 3.8 | 12.5 | Activity (HCT-116 [3]): Dose-dependent effect; Activity (HCT-116 [4]): 24.84%; Activity (HCT-116 [5]): 9.95%; Activity (HCT-116 [6]): 43.72%; Activity (HCT-116 [7]): Active; Activity (HCT-116 [8]): 0.38%; Activity (HCT-116 [9]): 38.1%
COc1ccc(-c2coc3cc(O)ccc3c2=O)cc1 [FORMONONETIN] | > 100 | > 100 | 2.17 | 61 | 8.51 | –
COc1ccc(-c2coc3cc(OC4CCCC4)ccc3c2=O)cc1N(CCCl)CCCl | 5.13 | 11.1 | 15.2 | 8.75 | 19.3 | –
COc1ccc(-c2coc3cc(OCC=C(C)C)ccc3c2=O)cc1N(CCCl)CCCl | 5.25 | 12.2 | 19.8 | 13.8 | 18 | –
COc1ccc(-c2coc3cc(O)ccc3c2=O)cc1N(CCCl)CCCl | 2.7 | 22.6 | 8.2 | 4.1 | 56.3 | –
CCCOc1ccc2c(=O)c(-c3ccc(OC)c(N(CCCl)CCCl)c3)coc2c1 | 7.89 | 28.8 | > 100 | 15.2 | 12.8 | –
COc1ccc(-c2coc3cc(OCc4ccc(C)cc4)ccc3c2=O)cc1N(CCCl)CCCl | 49.9 | 18.8 | 7.73 | 9.41 | 12.6 | –
COc1ccc(-c2coc3cc(OC4CCCCC4)ccc3c2=O)cc1N(CCCl)CCCl | 4.44 | 11.2 | 15.8 | 6.54 | 8.29 | Activity (HeLa [10]): 3.27%; Activity (HeLa [11]): Dose-dependent effect; Activity (HeLa [12]): 8.83%; Activity (HeLa [13]): 3.06%; Activity (HeLa [14]): Active; Activity (HeLa [15]): 21.33%
COc1ccc(-c2coc3cc(OCCC(C)C)ccc3c2=O)cc1N(CCCl)CCCl | 10.4 | 6.6 | 9.47 | 7.67 | 9.81 | –
C=C(C)COc1ccc2c(=O)c(-c3ccc(OC)c(N(CCCl)CCCl)c3)coc2c1 | 10.8 | 15.6 | 15.4 | 14.6 | 18.3 | –
CCCCOc1ccc2c(=O)c(-c3ccc(OC)c(N(CCCl)CCCl)c3)coc2c1 | 16.3 | 8.28 | 11.8 | 17.1 | 11.8 | –
COc1ccc(-c2coc3cc(OCCc4ccccc4)ccc3c2=O)cc1N(CCCl)CCCl | 3.84 | 7.57 | 11 | 8.05 | 17.8 | –
N[C@@H](Cc1ccc(N(CCCl)CCCl)cc1)C(=O)O [MELPHALAN] | 5.5 | 96.3 | 51 | 20.9 | 24 | –
